Reference: ChEMBL document CHEMBL4130533, “Cytotoxic Cardiac Glycoside Constituents of Vallaris glabra Leaves” (J Nat Prod, 2017)

What was measured:
Vero = assay: Antiproliferative activity against African green monkey Vero cells by MTT assay; type: cell-based; details: Chlorocebus sabaeus
How it was run: (§1)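 Antiproliferative MTT (microculture tetrazolium) assay run by a previously reported protocol, giving IC50 values. Cell lines came from ATCC: HeLaS3 cervix adenocarcinoma (CCL-2.2), A549 lung carcinoma (CCL-185), HT-29 colorectal adenocarcinoma (HTB-38), and nontumorigenic normal African green monkey kidney Vero (CCL-81).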

HeLa S3 = assay: Antiproliferative activity against human HeLaS3 cells by MTT assay; type: functional, cell-based; how it was run: as §1
HT-29 = assay: Antiproliferative activity against human HT-29 cells by MTT assay; type: functional, cell-based; how it was run: as §1
A549 = assay: Antiproliferative activity against human A549 cells by MTT assay; type: functional, cell-based; how it was run: as §1

Compound	IC50 (Vero) [nM]	IC50 (HeLa S3) [nM]	IC50 (HT-29) [nM]	IC50 (A549) [nM]
CO[C@@H]1[C@@H](O[C@@H]2O[C@H](CO)[C@@H](O)[C@H](O)[C@H]2O)[C@H](C)O[C@@H](O[C@H]2CC[C@@]3(C)[C@H](CC[C@@H]4[C@@H]3CC[C@]3(C)C(C5=CC(=O)OC5)=CC[C@]43O)C2)[C@@H]1OC(C)=O	> 10000	> 10000	> 10000	> 10000
CO[C@H]1[C@@H](O)[C@H](C)O[C@@H](O[C@H]2CC[C@@]3(C)[C@H](CC[C@@H]4[C@@H]3CC[C@]3(C)[C@@H](C5=CC(=O)OC5)[C@@H](OC(C)=O)C[C@]43O)C2)[C@@H]1OC(C)=O	300	100	100	30
CO[C@@H]1[C@@H](O[C@@H]2O[C@H](CO[C@@H]3O[C@H](CO)[C@@H](O)[C@H](O)[C@H]3O)[C@@H](O)[C@H](O)[C@H]2O)[C@H](C)O[C@@H](O[C@H]2CC[C@@]3(C)[C@H](CC[C@@H]4[C@@H]3CC[C@]3(C)[C@@H](C5=CC(=O)OC5)[C@@H](OC(C)=O)C[C@]43O)C2)[C@@H]1OC(C)=O	> 10000	1600	5000	2100
CO[C@H]1[C@@H](O)[C@H](O[C@H]2CC[C@@]3(C)[C@H](CC[C@@H]4[C@@H]3CC[C@]3(C)C(C5=CC(=O)OC5)=CC[C@]43O)C2)O[C@@H](C)[C@@H]1O[C@@H]1O[C@H](CO)[C@@H](O)[C@H](O)[C@H]1O	2500	700	800	300
CO[C@@H]1[C@@H](O)[C@H](C)O[C@@H](O[C@H]2CC[C@@]3(C)[C@H](CC[C@@H]4[C@@H]3CC[C@]3(C)[C@@H](C5=CC(=O)OC5)[C@@H](OC(C)=O)C[C@]43O)C2)[C@@H]1OC(C)=O	200	40	100	500
CO[C@@H]1[C@@H](O)[C@H](O[C@H]2CC[C@@]3(C)[C@H](CC[C@@H]4[C@@H]3CC[C@]3(C)[C@@H](C5=CC(=O)OC5)[C@@H](OC(C)=O)C[C@]43O)C2)O[C@@H](C)[C@@H]1O[C@@H]1O[C@H](CO[C@@H]2O[C@H](CO)[C@@H](O)[C@H](O)[C@H]2O)[C@@H](O)[C@H](O)[C@H]1O	6900	500	1600	1200
COc1cc([C@@H]2c3cc4c(cc3[C@@H](O[C@@H]3O[C@@H]5CO[C@@H](C)O[C@H]5[C@H](O)[C@H]3O)[C@H]3COC(=O)[C@H]23)OCO4)cc(OC)c1O [ETOPOSIDE]	> 10000	500	7600	> 10000
CO[C@@H]1[C@@H](O)[C@H](O[C@H]2CC[C@@]3(C)[C@H](CC[C@@H]4[C@@H]3CC[C@]3(C)C(C5=CC(=O)OC5)=CC[C@]43O)C2)O[C@@H](C)[C@@H]1O[C@@H]1O[C@H](CO)[C@@H](O)[C@H](O)[C@H]1O	6200	700	1900	1600
CO[C@@H]1[C@@H](O[C@@H]2O[C@H](CO)[C@@H](O)[C@H](O)[C@H]2O)[C@H](C)O[C@@H](O[C@H]2CC[C@@]3(C)[C@H](CC[C@@H]4[C@@H]3CC[C@]3(C)[C@@H](C5=CC(=O)OC5)[C@@H](OC(C)=O)C[C@]43O)C2)[C@@H]1OC(C)=O	5800	1400	1900	1500
CO[C@@H]1[C@@H](O)[C@H](O[C@H]2CC[C@@]3(C)[C@H](CC[C@@H]4[C@@H]3CC[C@]3(C)[C@@H](C5=CC(=O)OC5)[C@@H](O)C[C@]43O)C2)O[C@@H](C)[C@@H]1O[C@@H]1O[C@H](CO)[C@@H](O)[C@H](O)[C@H]1O	> 10000	6800	6400	3800
CO[C@H]1[C@@H](O[C@@H]2O[C@H](CO)[C@@H](O)[C@H](O)[C@H]2O)[C@H](C)O[C@@H](O[C@H]2CC[C@@]3(C)[C@H](CC[C@@H]4[C@@H]3CC[C@]3(C)[C@@H](C5=CC(=O)OC5)[C@@H](OC(C)=O)C[C@]43O)C2)[C@@H]1OC(C)=O	2200	400	600	600
COc1cccc2c1C(=O)c1c(O)c3c(c(O)c1C2=O)C[C@@](O)(C(=O)CO)C[C@@H]3O[C@H]1C[C@H](N)[C@H](O)[C@H](C)O1 [DOXORUBICIN]	6600	< 100	400	5000
CO[C@@H]1[C@@H](O)[C@H](O[C@H]2CC[C@@]3(C)[C@H](CC[C@@H]4[C@@H]3CC[C@]3(C)[C@@H](C5=CC(=O)OC5)[C@@H](OC(C)=O)C[C@]43O)C2)O[C@@H](C)[C@@H]1O[C@@H]1O[C@H](CO)[C@@H](O)[C@H](O)[C@H]1O	600	100	200	100
CO[C@H]1[C@@H](O)[C@H](O[C@H]2CC[C@@]3(C)[C@H](CC[C@@H]4[C@@H]3CC[C@]3(C)[C@@H](C5=CC(=O)OC5)[C@@H](OC(C)=O)C[C@]43O)C2)O[C@@H](C)[C@@H]1O[C@@H]1O[C@H](CO[C@@H]2O[C@H](CO)[C@@H](O)[C@H](O)[C@H]2O)[C@@H](O)[C@H](O)[C@H]1O	4800	400	1400	600
CO[C@H]1[C@@H](O)[C@H](O[C@H]2CC[C@@]3(C)[C@H](CC[C@@H]4[C@@H]3CC[C@]3(C)[C@@H](C5=CC(=O)OC5)[C@@H](OC(C)=O)C[C@]43O)C2)O[C@@H](C)[C@@H]1O[C@@H]1O[C@H](CO)[C@@H](O)[C@H](O)[C@H]1O	700	200	200	100
